Measurements reported in ChEMBL document CHEMBL4428026, “Discovery of New Monocarbonyl Ligustrazine-Curcumin Hybrids for Intervention of Drug-Sensitive and Drug-Resistant Lung Cancer” (J Med Chem, 2016).
The source made the active and inactive calls. No cut-off for these calls is given here.

How the values were obtained:
[1] = system: A549; test: Antiproliferative activity against human A549 cells after 72 hrs by MTT assay; format: functional, cell-based; details: A549, 72 h
Summary of the method: (§1)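 Cells (A549, A549/DDP, SPC-A-1, LTEP-G-2, non-tumor bronchial epithelial HBE) were exposed in triplicate to vehicle or compound for 72 h. MTT (5 mg/mL in PBS) was then added for 4 h, formazan was dissolved in DMSO, and absorbance was read at 570 nm. IC50 values were derived from viability.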

[2] = system: A549/CDDP; test: Antiproliferative activity against human A549/CDDP cells after 72 hrs by MTT assay; format: functional, cell-based; summary of the method: as §1
[3] = target: T1, Thioredoxin reductase (Homo sapiens, UniProt Q16881+Q9NNW7+Q86VQ6); test: Inhibition of thioredoxin reductase (unknown origin) after 2 hrs by DTNB dye based microplate spectrophotometry; format: protein assay
Summary of the method: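 NADPH-reduced TrxR (0.16 µM) was preincubated in triplicate with vehicle DMSO (0.1%, v/v) or varying compound concentrations for 2 h. It was then reacted with 2 mM DTNB and 200 µM NADPH for 3 min, and absorbance was read at 412 nm. IC50 was derived.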

[4] = target: T1, Thioredoxin reductase; test: Inhibition of thioredoxin reductase in human A549 cells by DTNB dye based microplate spectrophotometry; format: cell-based
Summary of the method: (§2)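 A549 or A549/DDP cells were treated with varying compound concentrations for 24 h, then harvested, homogenized and centrifuged. Protein (50 µg) was reacted in triplicate with NADPH and DTNB in TE buffer at 37 °C for 1 h, and TNB was read at 412 nm. Activity was taken from a purified-TrxR standard curve, and IC50 was derived.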

[5] = Cytotoxicity against NHBE cells after 72 hrs by MTT assay; format: cell-based; details: Homo sapiens; summary of the method: as §1
[6] = Antiproliferative activity against human LTEP-G2 cells after 72 hrs by MTT assay; format: functional, cell-based; summary of the method: as §1
[7] = Antiproliferative activity against human SPC-A1 cells after 72 hrs by MTT assay; format: functional, cell-based; details: SPCA1, 72 h; summary of the method: as §1
[8] = target: T1, Thioredoxin reductase; test: Inhibition of thioredoxin reductase in human A549/CDDP cells by DTNB dye based microplate spectrophotometry; format: cell-based; summary of the method: as §2
[9] = target: ATP-dependent translocase ABCB1 (Homo sapiens, UniProt P08183); test: Inhibition of P-gp ATPase activity in human A549/CDDP cells at 200 uM by luminescence assay (reference value: 706683 +/- 23554 RLU); format: cell-based
[10] = system: A549; test: Induction of apoptosis in human A549 cells at 2.1 to 4.2 uM after 24 hrs by annexin V-FITC/propidium iodide staining-based flow cytometry; format: functional, cell-based
Summary of the method: (§3)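 Cells were seeded at 1 × 10^5/well and treated 24 h with DMSO (1%) or compound. They were then washed in PBS, stained with FITC-Annexin V and propidium iodide, and apoptotic fractions were quantified by flow cytometry.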

[11] = system: A549/CDDP; test: Induction of apoptosis in human A549/CDDP cells at 0.6 to 1.2 uM after 24 hrs by annexin V-FITC/propidium iodide staining-based flow cytometry; format: functional, cell-based; summary of the method: as §3

Chain of ATP-dependent translocase ABCB1 (P08183 whole entry): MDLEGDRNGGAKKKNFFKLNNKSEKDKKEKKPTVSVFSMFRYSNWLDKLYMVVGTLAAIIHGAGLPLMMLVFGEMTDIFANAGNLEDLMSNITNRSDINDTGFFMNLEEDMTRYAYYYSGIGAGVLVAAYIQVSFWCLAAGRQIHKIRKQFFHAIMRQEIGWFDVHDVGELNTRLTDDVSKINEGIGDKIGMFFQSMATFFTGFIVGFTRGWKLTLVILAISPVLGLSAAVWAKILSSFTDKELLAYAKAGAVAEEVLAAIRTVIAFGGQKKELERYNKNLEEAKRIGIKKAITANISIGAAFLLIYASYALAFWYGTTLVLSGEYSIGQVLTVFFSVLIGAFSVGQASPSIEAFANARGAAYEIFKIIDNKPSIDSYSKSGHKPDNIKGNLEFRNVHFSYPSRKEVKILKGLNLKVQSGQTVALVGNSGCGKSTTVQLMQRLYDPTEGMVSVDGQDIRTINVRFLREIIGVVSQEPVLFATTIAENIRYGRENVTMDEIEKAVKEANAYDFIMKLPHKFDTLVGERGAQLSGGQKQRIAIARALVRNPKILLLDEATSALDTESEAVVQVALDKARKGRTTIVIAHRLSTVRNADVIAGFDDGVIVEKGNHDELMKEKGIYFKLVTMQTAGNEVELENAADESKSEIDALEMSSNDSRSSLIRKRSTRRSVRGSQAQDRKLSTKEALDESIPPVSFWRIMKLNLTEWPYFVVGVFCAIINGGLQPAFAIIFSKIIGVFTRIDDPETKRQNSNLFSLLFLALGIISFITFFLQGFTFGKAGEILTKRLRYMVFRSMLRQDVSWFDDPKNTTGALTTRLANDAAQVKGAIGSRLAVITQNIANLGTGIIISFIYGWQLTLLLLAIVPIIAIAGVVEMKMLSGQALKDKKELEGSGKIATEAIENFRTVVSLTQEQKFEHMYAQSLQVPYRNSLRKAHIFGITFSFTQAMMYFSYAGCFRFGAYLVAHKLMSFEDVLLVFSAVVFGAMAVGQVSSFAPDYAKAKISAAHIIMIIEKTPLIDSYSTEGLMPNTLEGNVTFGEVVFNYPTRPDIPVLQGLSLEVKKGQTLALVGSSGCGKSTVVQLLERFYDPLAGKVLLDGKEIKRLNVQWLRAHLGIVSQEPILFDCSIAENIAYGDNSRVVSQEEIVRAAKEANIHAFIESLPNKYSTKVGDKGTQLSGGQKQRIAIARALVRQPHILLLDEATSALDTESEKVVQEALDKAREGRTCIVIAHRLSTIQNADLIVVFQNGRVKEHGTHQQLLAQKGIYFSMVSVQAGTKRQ

IC50 [1]	IC50 [2]	Molecule	other results
3.3 µM	3.44 µM	COc1cccc(/C=C/C(=O)/C=C/c2nc(C)c(C)nc2C)c1	–
11.7 µM	6.9 µM	Cc1nc(C)c(/C=C/C(=O)/C=C/c2ccc(C(F)(F)F)cc2)nc1C	–
17.3 µM	6.39 µM	Cc1nc(C)c(/C=C/C(=O)/C=C/c2ccccc2[N+](=O)[O-])nc1C	–
1.6 µM	1 µM	COc1cc(/C=C/C(=O)/C=C/c2nc(C)c(C)nc2C)cc(OC)c1OC	IC50 [3]: 3.06 µM; IC50 [4]: 2.36 µM; IC50 [5]: 14.3 µM; IC50 [6]: 2.34 µM; IC50 [7]: 5.35 µM; IC50 [8]: 1.98 µM
–	–	SODIUM ORTHOVANAD	Activity [9]: 790447 RLU
5.9 µM	7.44 µM	Cc1nc(C)c(/C=C/C(=O)/C=C/c2ccc(F)cc2)nc1C	–
3.07 µM	2.85 µM	COc1ccc(/C=C/C(=O)/C=C/c2nc(C)c(C)nc2C)c(OC)c1	IC50 [3]: 7.63 µM; IC50 [4]: 4.12 µM; IC50 [5]: 20.8 µM; IC50 [6]: 5.91 µM; IC50 [7]: 6.32 µM; IC50 [8]: 4.26 µM
3.79 µM	2.44 µM	COc1ccc(/C=C/C(=O)/C=C/c2nc(C)c(C)nc2C)cc1OC	IC50 [3]: 7.09 µM; IC50 [4]: 4.17 µM; IC50 [5]: 16.2 µM; IC50 [6]: 4.36 µM; IC50 [7]: 5.42 µM; IC50 [8]: 4.22 µM
3.2 µM	4.74 µM	COc1ccccc1/C=C/C(=O)/C=C/c1nc(C)c(C)nc1C	–
3.5 µM	3.61 µM	COc1ccc(/C=C/C(=O)/C=C/c2nc(C)c(C)nc2C)cc1	–
2.85 µM	2.19 µM	COc1cccc(/C=C/C(=O)/C=C/c2nc(C)c(C)nc2C)c1O	IC50 [3]: 5.3 µM; IC50 [4]: 4.73 µM; IC50 [5]: 17.6 µM; IC50 [6]: 5.01 µM; IC50 [7]: 5.71 µM; IC50 [8]: 4.64 µM
12.3 µM	11.9 µM	Cc1nc(C)c(/C=C/C(=O)/C=C/c2ccccc2)nc1C	–
4.01 µM	4.79 µM	Cc1nc(C)c(/C=C/C(=O)/C=C/c2ccc(O)cc2)nc1C	–
9.6 µM	7.9 µM	Cc1nc(C)c(/C=C/C(=O)/C=C/c2ccc([N+](=O)[O-])cc2)nc1C	–
4.3 µM	3.99 µM	Cc1ccc(/C=C/C(=O)/C=C/c2nc(C)c(C)nc2C)cc1	–
4.78 µM	3.9 µM	Cc1nc(C)c(/C=C/C(=O)/C=C/c2ccccc2O)nc1C	–
> 200 µM	> 200 µM	Cc1nc(C)c(C)nc1C [LIGUSTRAZINE]	IC50 [3]: > 200 µM; IC50 [4]: > 200 µM; Activity [10]: Active; Activity [11]: Active; IC50 [8]: > 200 µM
15.8 µM	7.49 µM	Cc1nc(C)c(/C=C/C(=O)/C=C/c2ccc(Cl)cc2)nc1C	–
4.3 µM	3.7 µM	Cc1nc(C)c(/C=C/C(=O)/C=C/c2cccc(O)c2)nc1C	–
7.1 µM	11.8 µM	Cc1nc(C)c(/C=C/C(=O)/C=C/c2ccc3ccccc3c2)nc1C	–
4.5 µM	5.2 µM	Cc1nc(C)c(/C=C/C(=O)/C=C/c2ccc3c(c2)OCO3)nc1C	–
38.1 µM	32.4 µM	COc1cc(/C=C/C(=O)CC(=O)/C=C/c2ccc(O)c(OC)c2)ccc1O [CURCUMIN]	IC50 [3]: 41.42 µM; IC50 [4]: 40.56 µM; Activity [10]: Active; Activity [11]: Active; IC50 [8]: 39.42 µM
6.7 µM	6.69 µM	Cc1nc(C)c(/C=C/C(=O)/C=C/c2cccc([N+](=O)[O-])c2)nc1C	–
–	–	COc1ccc(CCN(C)CCCC(C#N)(c2ccc(OC)c(OC)c2)C(C)C)cc1OC (stereo not given) [VERAPAMIL]	Activity [9]: 641490 RLU
